Structures are written as SMILES.

The test system of data set [1] is Plasmodium berghei. Description: Antiplasmodial activity against Plasmodium berghei ANKA infected in Swiss mouse assessed as parasitemia at 90 mg/kg, ip measured on day 60 postinfection. In kind it is functional. Conditions: route intraperitoneal. The method in brief:
(§1)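 Male Swiss mice (5–6 weeks) infected i.p. with 10^7 P. berghei ANKA-parasitized erythrocytes taken from passage BALB/c mice and diluted in citrate-phosphate-dextrose. At 64 h (3–5% parasitemia confirmed by thin film), piperaquine phosphate was given once i.p. at 90 mg/kg in 50% glycerol/30% isotonic phosphate buffer pH 7.1/20% polysorbate 80. Parasitemia was read from May-Grunwald Giemsa tail-blood smears (mean ± SD) and tracked from dosing (day 0).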

Data set [2] concerns Plasmodium berghei. Description: Antiplasmodial activity against Plasmodium berghei ANKA infected in Swiss mouse assessed as parasitemia at 90 mg/kg, ip administered 5 days after infection measured up to 25 days. Conditions: route intraperitoneal. Format: functional. The method in brief: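 Donor blood from previously infected, treated mice was taken by cardiac puncture and the red cells washed three times in 0.9% NaCl. A 1:5 dilution (<10^5 parasites) was given i.p. to naive male mice (5 weeks; n = 5 per donor). Five days later, three mice per group received a single 90 mg/kg i.p. dose of piperaquine phosphate and two stayed untreated. Giemsa smears were read twice daily.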

A short description of data set [3]: Plasma concentration in Swiss mouse infected with Plasmodium berghei ANKA at 90 mg/kg, ip after 60 days. Format: ADME, organism-based. Further details: dose 90 mg/kg, route intraperitoneal. The method in brief: (§2)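 Infected Swiss mice (n = 4) were dosed with 90 mg/kg piperaquine phosphate i.p. at day 0. Plasma was taken by cardiac puncture, centrifuged at 3,000 x g for 5 min and stored at –80°C. Drug was measured by a validated HPLC assay (LOQ 1.6 µg/liter, LOD 0.7 µg/liter, CV <12%). Values are mean ± SD.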

A short description of data set [4]: Plasma concentration in Swiss mouse infected with Plasmodium berghei ANKA at 90 mg/kg, ip after 40 days. In kind it is ADME, organism-based. Further details: dose 90 mg/kg, route intraperitoneal. An outline of the steps:
as §2

For data set [5], the system named is Plasmodium berghei. Description: Antiplasmodial activity against Plasmodium berghei ANKA infected in Swiss mouse assessed as parasitemia at 90 mg/kg, ip measured on day 25 postinfection. Format: functional. Conditions: route intraperitoneal. An outline of the steps:
as §1

Data set [6] deals with Plasmodium berghei. Description: Antiplasmodial activity against Plasmodium berghei ANKA infected in Swiss mouse assessed as parasitemia at 90 mg/kg, ip measured on day 13 postinfection. In kind it is functional. To be noted: route intraperitoneal. An outline of the steps:
as §1

Data set [7] concerns Plasmodium berghei. Description: Antiplasmodial activity against Plasmodium berghei ANKA infected in Swiss mouse assessed as parasitemia at 90 mg/kg, ip measured on day 90 postinfection. To be noted: route intraperitoneal. In kind it is functional. An outline of the steps: as §1
The nature of data set [8]: Plasma concentration in Swiss mouse infected with Plasmodium berghei ANKA at 90 mg/kg, ip after 25 days. In kind it is ADME, organism-based. Details: dose 90 mg/kg, route intraperitoneal. The method in brief:
as §2

In data set [9] the test system is Plasmodium berghei. Description: Antiplasmodial activity against Plasmodium berghei ANKA infected in Swiss mouse assessed as parasitemia at 90 mg/kg, ip measured on day 40 postinfection. To be noted: route intraperitoneal. In kind it is functional. An outline of the steps:
as §1

The test system of data set [10] is Plasmodium berghei. Description: Antiplasmodial activity against Plasmodium berghei ANKA infected in Swiss mouse assessed as median survival time at 90 mg/kg, ip administered 5 days after infection. Format: functional. Conditions: route intraperitoneal. An outline of the steps: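 Naive male Swiss mice (5 weeks, n = 5 per donor) inoculated i.p. with 200 µl of a 1:5 dilution of saline-washed, buffy-coat-depleted red cells from PQP-treated infected donor mice (<105 parasites). Five days later three mice per cohort received single i.p. 90 mg/kg PQP in glycerol/phosphate buffer pH 7.1/polysorbate 80; two left untreated. Parasitemia by Giemsa thin films twice daily; median survival recorded.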

The subject of data set [11] is Plasmodium berghei. Description: Antiplasmodial activity against Plasmodium berghei ANKA infected in Swiss mouse assessed as assessed as time required for parasite recrudescence at 90 mg/kg, ip. Format: functional. Conditions: route intraperitoneal.

As to `Clc1ccc2c(N3CCN(CCCN4CCN(c5ccnc6cc(Cl)ccc56)CC4)CC3)ccnc2c1.O=P(O)(O)O` [PIPERAQUINE PHOSPHATE], the Activity is 0.3% in the data set with Plasmodium berghei [1]; 10% in the data set with Plasmodium berghei [2]; under 0.015% with Plasmodium berghei [5]; 1.32% in the data set on Plasmodium berghei [6]; 0.9% with Plasmodium berghei [7]; 0.1% in the data set with Plasmodium berghei [9]. This compound showed a concentration at 1440 h in data set [3] of 2 ng/mL. Besides, in data set [4], the concentration at 960 h is 11 ng/mL. Moreover, the concentration at 600 h in data set [8] was 15 ng/mL. Also, the MST in the data set with Plasmodium berghei [10] came out at 19 days. Moreover, the Time in the data set with Plasmodium berghei [11] was found to be 7 days.

These data come from ChEMBL document CHEMBL1649496, “Piperaquine pharmacodynamics and parasite viability in a murine malaria model” (Antimicrob Agents Chemother, 2009).
